In ChEMBL document CHEMBL1142242, “Indanylacetic acid derivatives carrying 4-thiazolyl-phenoxy tail groups, a new class of potent PPAR alpha/gamma/delta pan agonists: synthesis, structure-activity relationship, and in vivo efficacy” (J Med Chem, 2007):

What was measured:
[1] = target: T1, Peroxisome proliferator-activated receptor alpha (Homo sapiens, UniProt Q07869); assay: Agonist activity at human PPAR alpha by FRET assay; assay type: functional
T1 sequence (Q07869 whole entry): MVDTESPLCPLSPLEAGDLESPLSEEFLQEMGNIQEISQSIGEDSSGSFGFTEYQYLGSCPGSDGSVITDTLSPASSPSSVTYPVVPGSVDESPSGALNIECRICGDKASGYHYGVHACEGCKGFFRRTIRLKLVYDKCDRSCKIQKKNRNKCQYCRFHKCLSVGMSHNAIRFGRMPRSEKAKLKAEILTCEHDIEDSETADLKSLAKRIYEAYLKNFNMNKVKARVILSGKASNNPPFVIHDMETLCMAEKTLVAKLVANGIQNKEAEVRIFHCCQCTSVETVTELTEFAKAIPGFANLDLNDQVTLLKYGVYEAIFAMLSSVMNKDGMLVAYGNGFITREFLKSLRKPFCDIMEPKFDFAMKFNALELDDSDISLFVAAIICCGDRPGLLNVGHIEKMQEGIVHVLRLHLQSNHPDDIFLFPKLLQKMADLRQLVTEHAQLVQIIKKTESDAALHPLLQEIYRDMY
Summary of the method: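 Human PPARα ligand binding domain (GST-tagged) association with biotin-labeled co-activator CBP; Eu-labeled anti-GST antibody and streptavidin-APC; incubated 2 h at rt in buffer with or without compound; fluorescence read at 615 or 655 nm emission, 340 nm excitation.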

[2] = target: T2, Peroxisome proliferator-activated receptor gamma (Mus musculus, UniProt P37238); assay: Agonist activity at PPAR gamma in mouse 3T3L1 cells assessed as increase in insulin receptor by IRBA; assay type: functional, cell-based, 3T3-L1
T2 sequence (P37238 whole entry): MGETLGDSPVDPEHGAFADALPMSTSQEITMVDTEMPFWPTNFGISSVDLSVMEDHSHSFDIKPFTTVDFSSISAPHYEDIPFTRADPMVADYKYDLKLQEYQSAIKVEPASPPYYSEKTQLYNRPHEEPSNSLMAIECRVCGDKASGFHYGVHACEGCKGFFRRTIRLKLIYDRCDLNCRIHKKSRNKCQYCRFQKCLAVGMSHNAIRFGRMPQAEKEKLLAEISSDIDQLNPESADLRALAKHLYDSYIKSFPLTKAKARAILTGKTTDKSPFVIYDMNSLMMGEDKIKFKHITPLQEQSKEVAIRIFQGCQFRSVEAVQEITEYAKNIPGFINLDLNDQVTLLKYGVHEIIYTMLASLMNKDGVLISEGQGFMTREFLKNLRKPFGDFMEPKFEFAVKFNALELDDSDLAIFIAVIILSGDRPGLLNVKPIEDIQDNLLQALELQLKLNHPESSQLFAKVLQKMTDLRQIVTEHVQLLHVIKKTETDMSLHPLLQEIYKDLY

[3] = target: T3, Peroxisome proliferator-activated receptor delta (Homo sapiens, UniProt Q03181); assay: Agonist activity at human PPAR delta by FRET assay; assay type: functional
T3 sequence (Q03181 whole entry): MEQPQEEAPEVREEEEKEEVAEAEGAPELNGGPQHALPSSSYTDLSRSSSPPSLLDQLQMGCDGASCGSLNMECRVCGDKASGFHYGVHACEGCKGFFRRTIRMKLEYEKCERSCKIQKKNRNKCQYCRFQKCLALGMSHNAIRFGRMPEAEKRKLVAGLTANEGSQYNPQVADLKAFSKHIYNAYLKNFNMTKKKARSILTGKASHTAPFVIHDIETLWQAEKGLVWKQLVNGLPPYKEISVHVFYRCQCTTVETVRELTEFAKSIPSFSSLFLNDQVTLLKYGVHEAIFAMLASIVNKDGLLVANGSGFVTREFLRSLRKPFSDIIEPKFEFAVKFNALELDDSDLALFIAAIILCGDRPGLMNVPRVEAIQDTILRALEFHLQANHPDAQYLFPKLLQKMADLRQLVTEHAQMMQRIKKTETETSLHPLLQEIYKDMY

SMILES	EC50 [1] [µM]	EC50 [2] [µM]	EC50 [3] [µM]
O=C(O)C[C@@H]1CCc2cc(OCCCOc3ccc(-c4ccsc4)cc3)ccc21	> 10	0.65	0.0059
CC(=O)Nc1cc(-n2ccnn2)ccc1OCCCOc1ccc2c(c1)CC[C@H]2CC(=O)O	9.2	5.6	–
O=C(O)C[C@@H]1CCc2cc(OCCCOc3ccc(-c4ccoc4)cc3)ccc21	3.27	4.1	0.0038
CCCc1cc(-c2nc(OCC)cs2)ccc1OCCCOc1ccc2c(c1)CC[C@H]2CC(=O)O	0.105	0.041	0.002
O=C(O)C[C@@H]1CCc2cc(OCCCOc3ccc(-c4ccc5cc[nH]c5c4)cc3)ccc21	6.6	0.74	0.0015
N#Cc1ccc(OCCCOc2ccc3c(c2)CC[C@H]3CC(=O)O)cc1	5.7	0.637	0.0073
Cc1cc(-c2nc(C(F)(F)F)ns2)ccc1OCCCOc1ccc2c(c1)CC[C@H]2CC(=O)O	0.52	0.158	0.0034
Cc1cccc(OCCCOc2ccc3c(c2)CC[C@H]3CC(=O)O)c1	> 10	8	0.056
O=C(O)C[C@@H]1CCc2cc(OCCCOc3ccc4cc[nH]c4c3)ccc21	> 10	> 10	0.019
CCCc1cc(Oc2ccccc2)ccc1OCCCOc1ccc2c(c1)CC[C@H]2CC(=O)O	> 10	–	0.0019
O=C(O)C[C@@H]1CCc2cc(OCCCOc3ccc(-c4ccccc4)cc3)ccc21	> 10	–	0.043
O=C(O)C[C@@H]1CCc2cc(OCCCOc3ccc(-n4cncn4)cc3)ccc21	> 10	–	–
CCCc1cc(C(F)(F)F)ccc1OCCCOc1ccc2c(c1)CC[C@H]2CC(=O)O	1.14	–	0.0016
COc1cc(-c2nc3ccccc3s2)ccc1OCCCOc1ccc2c(c1)CC[C@H]2CC(=O)O	0.526	–	0.0052

Continued, values first:

EC50 [1] [µM]	EC50 [2] [µM]	EC50 [3] [µM]	SMILES
0.15	0.177	0.006	CCOc1nc(-c2ccc(OCCCOc3ccc4c(c3)CC[C@H]4CC(=O)O)c(OC)c2)sc1C
0.437	0.327	0.0029	COc1cc(-c2nc(C(F)(F)F)cs2)ccc1OCCCOc1ccc2c(c1)CC[C@H]2CC(=O)O
> 10	1.8	0.024	O=C(O)C[C@@H]1CCc2cc(OCCCOc3ccc4[nH]ccc4c3)ccc21
> 10	> 10	0.044	O=C(O)C[C@@H]1CCc2cc(OCCCOc3ccccc3)ccc21
0.061	0.034	0.0032	CCCc1cc(-c2nc(OCC)c(C)s2)ccc1OCCCOc1ccc2c(c1)CC[C@H]2CC(=O)O
> 10	3.66	0.016	Cc1noc2cc(OCCCOc3ccc4c(c3)CC[C@H]4CC(=O)O)ccc12
0.18	0.044	0.003	COc1cc(-c2nc(OC(C)C)cs2)ccc1OCCCOc1ccc2c(c1)CC[C@H]2CC(=O)O
> 10	1.24	0.0022	CCOc1cc(C)ccc1OCCCOc1ccc2c(c1)CC[C@H]2CC(=O)O
> 10	–	0.117	COc1cccc(OCCCOc2ccc3c(c2)CC[C@H]3CC(=O)O)c1
0.254	0.065	0.0025	CCc1csc(-c2ccc(OCCCOc3ccc4c(c3)CC[C@H]4CC(=O)O)c(OC)c2)n1
6.85	8.7	2.23	O=C(O)C[C@@H]1CCc2cc(OCCCOc3ccc(-n4cnnc4)cc3Cl)ccc21
3.95	0.57	0.025	CCCc1cc(C#N)ccc1OCCCOc1ccc2c(c1)CC[C@H]2CC(=O)O
0.255	0.374	–	COc1cc(-c2nccs2)ccc1OCCCOc1ccc2c(c1)CC[C@H]2CC(=O)O
0.803	–	0.0021	COc1cc(-c2nc(C)c(C(=O)N(C)C)s2)ccc1OCCCOc1ccc2c(c1)CC[C@H]2CC(=O)O
